# Screens deposited in PubChem BioAssay by several laboratories.
# CHOP inh – inhibitors of CHOP promoter induction, primary screen, cell-based, unfolded protein response, luciferase reporter. CHO-K1 CHOP-promoter luciferase, tunicamycin-induced, 15-18 h. inhibition, % at 10 µM. 3.8% of 220,000 active. AID 2732, 2010;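 active means compounds that reduced the stress-induced luciferase reporter signal by more than about 70% of percent inhibition, limit read from the data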;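 further: 0% = tunicamycin plus vehicle and 100% = wells without tunicamycin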
# CTSL1 counter – Fasciola hepatica cathepsin L1 inhibitors, primary screen, counter-screen for PFM18AAP inhibitor project, biochemical, QFRET, fluorogenic peptide substrate | recombinant F. hepatica cathepsin L1, Z-Leu-Arg-MCA fluorescence | inhibition, % at 5.96 µM | 0.49% of 300,000 active;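 active means inhibition above the mean of all tested compounds plus 3 SD, set per screening campaign, cut at about 17% in these data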;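 further: 0% = plate median of test compound wells and 100% = 1 µM Z-Phe-Ala-diazomethylketone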
# UPR CHOP act – activators of apoptotic CHOP UPR arm, primary screen, cell-based, CHO-CHOP luciferase reporter, luminescence, uHTS; UPR activation; percent of tunicamycin response over DMSO baseline; activation, % at 10 µM; 0.34% of 330,000 active; AID 449763, 2010;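 active means at 10 µM dose, activation of 40% or more, normalized to positive control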;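 further: 100% = tunicamycin at 10 µg/mL and 0% = DMSO alone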
#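 Assay system: CHO-CHOP cells, stable luciferase reporter of PERK-eIF2a-CHOP signalling / Buffer or medium: F12 plus 10% serum / Compound dosing: one dose, 10 µM in 0.5% DMSO / Times: 6 h compound treatment, 37 °C / Technique: luciferase luminescence / Read-out: % reporter activation, DMSO baseline versus tunicamycin full activation / Benchmarks: tunicamycin and DMSO controls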
# XBP1 UPR activ – activators of adaptive XBP1 UPR arm, primary screen, cell-based, CHO-XBP1 luciferase reporter, luminescence, uHTS; IRE1-XBP1 UPR activation; percent of tunicamycin response, DMSO as zero; activation, % at 20 µM; 0.33% of 330,000 active; AID 463104, 2010;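 active means versus positive control, 20 µM dose yields 30% or more activation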;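 further: 100% = tunicamycin at 10 µg/mL and 0% = DMSO only wells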
#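 Material: CHO cell line with stable XBP1 luciferase reporter; schedule: 16-18 h cell attachment at 37 °C, then 6 h compound exposure; signal: glow luminescence from Steady-Glo reagent; medium: serum-containing F12 medium, 10% FBS; benchmarks: tunicamycin 10 µg/mL and vehicle-only wells; read-out: percent activation relative to tunicamycin reference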
# UCH37 inh – inhibitors of human UCH37 deubiquitinase, primary screen, biochemical, Ub-AMC cleavage, fluorescence; 0.33% of 330,000 active; purified proteasome/UCH37; Ubiquitin carboxyl-terminal hydrolase isozyme L5 (Homo sapiens), Q9Y5K5; inhibition, % (concentration not given with the values);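 active means mean inhibition over replicate wells above about 20%, limit read from the data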;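 further: 0% = compound-free wells with enzyme and 100% = wells lacking proteasome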
# Target sequence (Q9Y5K5 whole entry, looked up): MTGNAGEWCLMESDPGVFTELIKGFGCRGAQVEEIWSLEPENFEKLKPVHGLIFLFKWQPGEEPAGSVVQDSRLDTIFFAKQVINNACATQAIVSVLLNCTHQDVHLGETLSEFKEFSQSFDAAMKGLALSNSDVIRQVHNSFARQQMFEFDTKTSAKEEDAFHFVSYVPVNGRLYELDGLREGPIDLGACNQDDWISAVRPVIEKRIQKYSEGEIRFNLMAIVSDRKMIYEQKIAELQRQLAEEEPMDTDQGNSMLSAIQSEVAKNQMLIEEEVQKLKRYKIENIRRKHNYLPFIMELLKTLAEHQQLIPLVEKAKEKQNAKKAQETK
#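 Material: Human UCH37 enzyme supplied as purified proteasome complex | Schedule: 30 min compound-proteasome preincubation then 25 min substrate reaction, room temperature | Detection: AMC fluorescence from Ub-AMC cleavage, excitation 355 nm, emission 460 nm | Benchmarks: Wells without proteasome as full block, compound-free enzyme plus substrate as uninhibited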
# Active calls of the source: *; x = no result given. This excerpt belongs to a sample that is enriched for hits.
SMILES,CHOP inh,CTSL1 counter,UPR CHOP act,XBP1 UPR activ,UCH37 inh
Cn1c(=O)c2nnn(N=C(c3ccccc3)C3CC3)c2n(C)c1=O,x,x,x,x,34*
O=C(NN=C/C=C/c1ccco1)C(O)c1ccccc1 (stereo not drawn),x,x,x,x,11
Cc1cccc(NC2=CC(=NS(=O)(=O)c3cccs3)c3ccccc3C2=O)c1,x,x,x,x,50*
CC(=NNS(=O)(=O)c1ccc(Br)cc1)c1ccc(C)o1,x,x,x,x,2
CS(=O)(=O)N(CC(=O)N1CCN(c2ccccc2F)CC1)C1CCCCC1,2,-3,0,-1,-1
CC(=O)C1=C(c2ccccc2)NC(=O)NC1c1ccccc1OCC(=O)Nc1ccccc1 (stereo not drawn),72*,-3,-1,-1,3
Cc1occc1C(=O)NN=Cc1ccc(Br)s1,x,x,x,x,7
CCCCC/C(=N\NC(=O)Nc1ccccc1)c1ccccc1,14,25*,0,1,x
CC(C)Nc1ncnc2ccc(Br)cc12,79*,-3,-2,-2,4
C/C(C=NNC(=O)CSc1ccccn1)=C/c1ccc(C(C)C)cc1,x,x,x,x,1
CC(C)(C)c1ccc(/C=N/NC(=S)NC2CCCCC2)cc1,72*,4,0,6,x
Cc1nc(NC(=O)CC(C)C)sc1-c1csc(Nc2ccc(Cl)cc2)n1,71*,12,-1,-2,-4
O=c1oc2ccccc2c2c1C(c1ccc(Cl)cc1)Nc1ccc3ccccc3c1-2 (stereo not drawn),53,2,4,2,-34
CC(C)(C)NC(=O)CSc1nc2ccc(NC(=O)CSc3nnc(N)s3)cc2s1,70*,1,-2,-1,x
O=C(NCC(c1ccco1)N1CCCC1)c1ccccc1Sc1ccc(C(F)(F)F)cc1[N+](=O)[O-] (stereo not drawn),x,20*,1,3,0
O=C(c1cc(NC(=O)C23CC4CC(CC(C4)C2)C3)cc(NC(=O)C23CC4CC(CC(C4)C2)C3)c1)N1CCCCC1,71*,-4,10,-1,1
O=C(Nc1ccccc1C(=O)Nc1nnc(C(F)(F)F)s1)c1ccccc1,88*,5,6,2,x
Cc1ccc([C@@H]2[C@@H]3C(=O)N(C)C(=O)[C@@H]3[C@]3(C)C(=O)N(Cc4ccccn4)CC(=O)N23)o1,x,4,-2,2,3
Fc1ccc(C=NNC(=S)Nc2ccc(Cl)cc2)cc1F,x,x,x,x,6
CCOC(=O)CCC(C)=NN=C1SC(CC(=O)O)C(=O)N1c1ccccc1 (stereo not drawn),x,x,x,x,2
Cc1ccc(OCC(=O)NN=Cc2ccc(-c3cccc(C(=O)O)c3)o2)c(C)c1,x,x,x,x,-27
Cc1ccc(-c2cc(C(=O)NN=Cc3ccccc3)n[nH]2)o1,x,x,x,x,0
C=C(C)c1cccc(C(C)(C)NC(=O)Nc2cc(C)ccn2)c1,92*,4,4,0,5
Cc1cccc(C)c1OCc1nnc(SCC(=O)Nc2ccccc2F)o1,65,12,1,0,6
COc1ccc(C=NNC(=O)COc2cccc3cccnc23)cc1OC,x,x,x,x,3
SMILES,CHOP inh,CTSL1 counter,UPR CHOP act,XBP1 UPR activ,UCH37 inh
O=c1c(Cl)c(Nc2cccc(Cl)c2)cnn1-c1nc2ccccc2s1,-2,-1,2,-1,-2
COc1ccc(C=NN2CCN(C3c4ccccc4-c4ccccc43)CC2)cc1OC,x,x,x,x,7
CCN1C(=O)CSC1=NS(=O)(=O)c1ccccc1,x,x,x,x,4
COc1cc(NC(=O)c2csc(N)n2)cc(C(=O)Nc2cccc(C(F)(F)F)c2)c1,79*,6,4,1,-1
O=C(NC(=S)NCc1ccccc1)C1CCCCC1,89*,3,3,0,7
CN(C)c1ccc(/C=C(/NC(=O)c2ccccc2)C(=O)NN=Cc2ccc([N+](=O)[O-])c(O)c2)cc1,x,x,x,x,20*
O=C(NN=Cc1c[nH]c2ccccc12)c1cccc(O)c1,x,x,x,x,7
COc1ccc(NC(=S)NC(NC(=O)c2cccc(Cl)c2)C(Cl)(Cl)Cl)c([N+](=O)[O-])c1 (stereo not drawn),66,3,16,4,-2
O=C(Nc1nnc(-c2ccc3c(c2)CCCC3)o1)C1CCCCC1,84*,5,1,6,5
C=C(C)COc1ccc(-c2[nH]ncc2-c2ccc(Br)cc2)c(O)c1,106*,1,27,0,0
COc1cc(/C=C2\SC(=O)N(Cc3ccc(F)cc3)C2=O)cc([N+](=O)[O-])c1O,-4,x,1,-1,20
CCC(C)S(=O)(=O)c1snnc1C (stereo not drawn),2,-2,-2,-1,31*
CC1(C)CC(NC(=O)C23CCC(C)(C(=NO)C2)C3(C)C)CC(C)(C)N1 (stereo not drawn),x,x,x,x,4
COc1cccc(NC(=O)c2cc3c(=O)n4ccccc4nc3n(CC(C)C)c2=N)c1,12,-5,9,5,3
C/C=C/C(=O)N1CC2(CC(c3cccc(NC(=O)/C(C)=C/C)c3)=NO2)C[C@H]1C(N)=O (stereo partly drawn),24,18*,-1,-3,0
Cc1ccc(-c2cc(C(=O)NN=Cc3cnn(C)c3C)c3ccccc3n2)cc1C,x,x,x,x,-17
COc1ccc(OC)c(C=NNC(=O)c2c(C)nc3cc(C)ccn23)c1,x,x,x,x,-380
COc1cc(O)c(CC=C(C)C)c(O)c1C(=O)CCc1ccc(O)cc1,89*,0,4,4,5
NC(=O)NN=C1c2ccccc2-c2c(C(N)=O)cccc21,x,x,x,x,9
NC(=O)NN=Cc1ccc(-n2nncc2-c2ccc(Cl)cc2)cc1,x,x,x,x,3
O=C(CN1CCCN(S(=O)(=O)c2ccc(Br)s2)CC1)Nc1ccc(Cl)cc1,72*,-1,-1,-2,3
Cn1cccc1-c1cc(C(=O)NN=Cc2ccc([N+](=O)[O-])cc2)[nH]n1,x,x,x,x,3
CCc1nc2ccc(C(=O)NCCc3ccccc3OC)cc2nc1CC,x,2,2,2,5
Fc1cccc(C=NNc2ccc(Cl)nn2)c1,x,x,x,x,1
O=c1c2c(-c3cccs3)csc2ncn1N=Cc1ccc(OC(F)F)cc1,x,x,x,x,-3
Cc1nn2c(NCCCN(C)C)c3c(nc2c1-c1ccccc1)CCCC3,-2,1,1,-3,1
O=C1C(Cl)=C(N2CCCC2)C(=O)N1c1ccc(F)cc1,x,29*,2,-2,5
CCOc1ccc(-c2csc(NNC3=NCCCCC3)n2)cc1,75*,-3,0,6,3
O=C(O)CC1SC(=NN=Cc2ccc([N+](=O)[O-])cc2)N(c2ccc(O)cc2)C1=O (stereo not drawn),x,x,x,x,15
CCOC(=O)Cc1csc(NC(=O)c2c(O)c3ccccc3n(CC(C)C)c2=O)n1,85*,3,16,4,1
